The subject of experiment [1] is Human immunodeficiency virus 1. Nature of the experiment: Antiviral activity against HIV-1 in human Jurkat T cells assessed as reduction GFP positive cells at 1 uM for 18 hrs. It is filed as functional, organism-based. The procedure, abridged: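 Jurkat E6 cells pretreated overnight with inhibitor (5 µM; DZNep 5 or 10 µM; phenelzine 250 µM), washed twice with PBS, then spinoculated with VSV-G-pseudotyped HIV-1 (d2EGFP-Nef). Three days later, silent proviruses induced with 1 µM SAHA for 18 h. d2EGFP measured by FACS. Relative silencing is the % silent virus (SAHA-stimulated minus untreated GFP+), divided by scrambled/untreated control. Two independent experiments, SEM.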

The subject of experiment [2] is Human immunodeficiency virus 1. The experiment is described as follows: Reactivation of HIV-1 infected in human Jurkat cells at 1 uM measured after 7 days by FACS analysis relative to control. It is filed as functional. To be noted: time 7 day. The procedure, abridged:
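E4 Jurkat cells carrying latent d2EGFP HIV-1, infected with shRNA or CRISPR-Cas9 lentivirus. Seven days post-infection, stimulated overnight with SAHA (1 µM), anti-CD3 (0.125 µg/ml) plus anti-CD28 (1 µg/ml), or TNF-α (1 ng/ml). d2EGFP-positive cells quantified by FACS. Three separate experiments, SEM.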

For experiment [3], the system named is Human immunodeficiency virus 1. Nature of the experiment: Reactivation of HIV-1 latent proviruses in Th17 resting memory T cells by measuring pSer175 CDK9 level treated at 100 nM for 96 hrs by FACS analysis (reference value: 1.07%). It is filed as functional. (In general: In flow cytometry, cells or beads pass a laser one at a time.)
The test system of experiment [4] is Human immunodeficiency virus 1. The experiment is described as follows: Reactivation of HIV-1 latent proviruses in Th17 resting memory T cells by measuring pSer175 CDK9 level treated at 10 nM for 96 hrs by FACS analysis (reference value: 1.07%). Format: functional.
In experiment [5] the test system is Human immunodeficiency virus 1. The experiment is described as follows: Reactivation of HIV-1 latent proviruses in Th17 resting memory T cells after PRC2 KD infected with vesicular stomatitis virus G-pseudotyped HIV-1 at 100 nM by FACS analysis relative to control. It is filed as functional. The procedure, abridged: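 Th17 cells were pretreated with 100 nM compound for 72 h, then infected with VSV-G-pseudotyped HIV-1 and cultured under low-cytokine conditions to force quiescence, with drug replenished every 72 h. On day 26 the drug was washed out and cells were induced with CD3/CD28 beads, IL-15 (50 ng/ml) or ConA (5 µg/ml). Nef and pSer175-CDK9 were read by FACS against DMSO-pretreated cells.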

Experiment [6] has as its system Human immunodeficiency virus 1. Nature of the experiment: Reactivation of quiescent HIV-1 infected in human Th17 cells stimulated by IL-15 treated at 100 nM for 72 hrs followed by viral infection replenishment of drug medium every 72 hrs for 26 days by FACS analysis relative to control. It is filed as functional. The method, boiled down: (§1)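 Th17 cells exposed to inhibitor (100 nM) for 72 h, then infected with HIV-1. Infected cells kept under low-cytokine conditions to enter quiescence, with drug replenished every 72 h. On day 26, cells washed free of drug and induced with CD3/CD28 beads, IL-15 (50 ng/ml) or ConA (5 µg/ml). Nef and pSer175-CDK9 read by FACS; DMSO-pretreated control.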

Experiment [7] relates to Human immunodeficiency virus 1. Nature of the experiment: Reactivation of HIV-1 latent proviruses in Th17 resting memory T cells after PRC2 KD infected with vesicular stomatitis virus G-pseudotyped HIV-1 at 10 nM by FACS analysis. Format: functional. The method, boiled down:
(§2)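 Naive CD4+ T cells from healthy-donor PBMCs were activated with CD3/CD28 beads, polarized to Th17, and infected with VSV-G-pseudotyped Nef+ HIV-1 expressing CD8a-d2EGFP. Infected cells were CD8a-selected and made quiescent for 2 weeks in IL-2 (15 IU/ml) plus IL-23 ([…]). Cells were then exposed to compound for 96 h. Nef and pSer175-CDK9 were read by FACS, and viability by propidium iodide.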

The subject of experiment [8] is Human immunodeficiency virus 1. The experiment is described as follows: Reactivation of HIV-1 latent proviruses in Th17 resting memory T cells by measuring pSer175 CDK9 level treated at 1 uM for 96 hrs by FACS analysis (reference value: 1.07%). Format: functional. The procedure, abridged: as §2
Experiment [9] deals with Human immunodeficiency virus 1. Nature of the experiment: Reactivation of latent proviruses in human Th17 cells infected with HIV-1 assessed as Nef and pSer175-CDK9 levels at 100 nM after 72 hrs by FACS analysis. Format: functional. The procedure, abridged: as §1
For experiment [10], the system named is Human immunodeficiency virus 1. The experiment is described as follows: Reactivation of HIV-1 latent proviruses in Th17 resting memory T cells by measuring pSer175 CDK9 level treated at 10 nM for 96 hrs by FACS analysis (reference value: 1.59%). It is filed as functional.
In experiment [11] the test system is Human immunodeficiency virus 1. The experiment is described as follows: Reactivation of HIV-1 latent proviruses in Th17 resting memory T cells by measuring pSer175 CDK9 level treated at 100 nM for 96 hrs by FACS analysis (reference value: 1.59%). Format: functional. The procedure, abridged:
as §2

Experiment [12] deals with Human immunodeficiency virus 1. The experiment is described as follows: Reactivation of HIV-1 latent proviruses in Th17 resting memory T cells by measuring pSer175 CDK9 level treated at 1 uM for 96 hrs by FACS analysis (reference value: 1.59%). It is filed as functional. The procedure, abridged:
as §2

Experiment [13] deals with Human immunodeficiency virus 1. The experiment is described as follows: Reactivation of HIV-1 latent proviruses in Th17 resting memory T cells by measuring pSer175 CDK9 level treated at 100 nM for 96 hrs by FACS analysis (reference value: 0.76%). It is filed as functional. The method, boiled down: as §2
In experiment [14] the test system is Human immunodeficiency virus 1. The experiment is described as follows: Reactivation of HIV-1 latent proviruses in Th17 resting memory T cells by measuring pSer175 CDK9 level treated at 10 nM for 96 hrs by FACS analysis (reference value: 0.76%). It is filed as functional.
Experiment [15] deals with Human immunodeficiency virus 1. Nature of the experiment: Reactivation of HIV-1 latent proviruses in Th17 resting memory T cells by measuring pSer175 CDK9 level treated at 1 uM for 96 hrs by FACS analysis (reference value: 0.76%). It is filed as functional. The procedure, abridged: as §2

Activity calls are given as the source filed them. No cut-off for these calls is given here.

As to `O=C(CCCCCCC(=O)Nc1ccccc1)NO` [VORINOSTAT], the outcome in experiment [1] was Active. In experiment [2], the Activity is reported as ~30%.
Turning to `CCCc1cc(C)[nH]c(=O)c1CNC(=O)c1cc(-c2ccnc(N3CCN(C)CC3)c2)cc2c1cnn2C(C)C`, the Activity is on record as 24.13% in experiment [3]; 22.31% in [4]; 24.15% in experiment [5]; 27% in experiment [6]; 20% in experiment [7]; 29.11% in experiment [8]. In addition, the Activity in experiment [9] is ~8%.
For the molecule `COc1cc2c(NC3CCN(C(C)C)CC3)nc(C3CCCCC3)nc2cc1OCCCN1CCCC1`, the Activity in [10] was 22.84%; in experiment [6], 22%; in experiment [7], 35%; in experiment [11] it was 32.18%; in experiment [12], 34.92%; in [9], ~4%.
Regarding `CCN(c1cc(-c2ccc(CN3CCOCC3)cc2)cc(C(=O)NCc2c(C)cc(C)[nH]c2=O)c1C)C1CCOCC1` [TAZEMETOSTAT], the Activity is recorded as 29.17% in experiment [13]; 16.28% in experiment [14]; 27.81% in experiment [15]; 40% in [6]; 20% in experiment [7]; ~10% in experiment [9].

For the origin of these results see ChEMBL document CHEMBL5712893, “Multiple Histone Lysine Methyltransferases Are Required for the Establishment and Maintenance of HIV-1 Latency” (2017).
